ChEMBL document CHEMBL1123557, “N-substituted 1,2,3,4,4a,5,6,10b-octahydrobenzo[f]quinolines and 3-phenylpiperidines: effects on central dopamine and sigma receptors” (J Med Chem, 1987)
Activity calls are given as the source filed them. The calls are words filed in the database; no cut-off is given here.

Experiments:
D(2) dopamine receptor [1] = molecular target: T1, D(2) dopamine receptor (Rattus norvegicus, UniProt P61169); experiment: Binding affinity against Dopamine receptor D2 using [3H]spiperone as radioligand
T1 sequence (P61169 whole entry): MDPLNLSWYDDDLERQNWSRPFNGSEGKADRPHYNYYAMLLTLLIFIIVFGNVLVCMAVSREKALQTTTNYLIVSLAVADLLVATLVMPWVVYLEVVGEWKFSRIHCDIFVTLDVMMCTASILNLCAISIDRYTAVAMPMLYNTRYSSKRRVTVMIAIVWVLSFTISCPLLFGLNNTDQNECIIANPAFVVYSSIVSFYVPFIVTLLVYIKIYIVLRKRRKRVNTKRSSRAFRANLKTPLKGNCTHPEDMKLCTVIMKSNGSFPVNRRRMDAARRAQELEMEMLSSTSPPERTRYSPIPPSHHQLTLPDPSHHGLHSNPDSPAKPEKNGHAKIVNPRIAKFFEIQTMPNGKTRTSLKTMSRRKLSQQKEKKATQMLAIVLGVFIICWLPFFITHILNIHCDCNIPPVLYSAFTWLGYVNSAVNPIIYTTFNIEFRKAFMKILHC
Procedure, shortened: (§1)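 Rat striatal membranes (male Sprague-Dawley, 150–250 g), washed three times in 50 mM Tris-HCl pH 7.7. 0.2–0.4 nM [3H]spiperone with 100 mM NaCl and 3 mM MgCl2, about 2 mg tissue, 15 min at 37 °C. Nonspecific binding defined with 1 μM haloperidol. Bound ligand collected by filtration onto PEI-treated glass fiber filters and counted by scintillation. Competition curves fitted iteratively.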

[2] = molecular target: Sigma non-opioid intracellular receptor 1 (Rattus norvegicus, UniProt Q9R0C9); experiment: In vitro for binding affinity against sigma receptor using [3H](+)-3-PPP as radioligand
Sequence of Sigma non-opioid intracellular receptor 1 (Q9R0C9 whole entry): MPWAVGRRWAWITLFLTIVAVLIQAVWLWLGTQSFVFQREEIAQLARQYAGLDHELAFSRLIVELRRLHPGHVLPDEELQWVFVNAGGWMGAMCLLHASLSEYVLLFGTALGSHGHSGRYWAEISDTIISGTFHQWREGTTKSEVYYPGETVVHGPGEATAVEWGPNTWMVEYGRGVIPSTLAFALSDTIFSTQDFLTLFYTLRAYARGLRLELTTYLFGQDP
Procedure, shortened: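 Whole rat brain membranes (male Sprague-Dawley) in 50 mM Tris-HCl pH 8.0. Nonspecific binding defined with 1 μM haloperidol. Rapid filtration onto PEI-treated glass fiber filters, scintillation counting. IC50 from iterative curve fitting.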

Rattus norvegicus [3] = experiment: post-synaptic dopaminergic effect was assessed by the increase in locomotor activity at 30 min time interval by 265 umol/kg dosage administration; format: functional
[4] = molecular target: D(2) dopamine receptor (Rattus norvegicus) (UniProt P61169); experiment: Tested in vivo for binding affinity against Dopamine receptor D2 using nonradiolabeled 5,6-di-n-Pr-ADTN; format: organism-based; set-up: concentration or dose not given beside the values
Sequence of D(2) dopamine receptor (Rattus norvegicus) (P61169 whole entry): as the sequence (P61169 whole entry) above

Rattus norvegicus [5] = experiment: post-synaptic dopaminergic effect was assessed by the increase in locomotor activity at 30 min time interval by 3.1 umol/kg dosage administration; format: functional
[6] = tested on: Dopamine D2 receptor (Rattus norvegicus); experiment: Effective dose required for DOPA accumulation (presynaptic dopaminergic effect) in rat
Rattus norvegicus [7] = experiment: post-synaptic dopaminergic effect was assessed by the increase in locomotor activity at 30 min time interval by 106 umol/kg dosage administration; format: functional
Rattus norvegicus [8] = species on record: Rattus norvegicus; experiment: Effective dose required for DOPA accumulation (presynaptic dopaminergic effect) in rat; I is inactive; format: functional, organism-based
Procedure, shortened: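 Male Sprague-Dawley rats (200–300 g); drug in saline given sc. DOPA measured by HPLC with electrochemical detection in each brain area. Dose-response curves used four to six dose levels per substance and area.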

Rattus norvegicus [9] = experiment: post-synaptic dopaminergic effect was assessed by the increase in locomotor activity at 30 min time interval by 53 umol/kg dosage administration; format: functional
Rattus norvegicus [10] = experiment: post-synaptic dopaminergic effect was assessed by the increase in locomotor activity at 30 min time interval by 1.06 umol/kg dosage administration; format: functional
Rattus norvegicus [11] = experiment: post-synaptic dopaminergic effect was assessed by the increase in locomotor activity at 30 min time interval by 7 umol/kg dosage administration; format: functional
Rattus norvegicus [12] = experiment: post-synaptic dopaminergic effect was assessed by the increase in locomotor activity at 30 min time interval by 100 umol/kg dosage administration; format: functional
Rattus norvegicus [13] = experiment: post-synaptic dopaminergic effect was assessed by the increase in locomotor activity at 30 min time interval by 50 umol/kg dosage administration; format: functional
Rattus norvegicus [14] = experiment: post-synaptic dopaminergic effect was assessed by the increase in locomotor activity at 30 min time interval by 200 umol/kg dosage administration; format: functional
Rattus norvegicus [15] = experiment: post-synaptic dopaminergic effect was assessed by the increase in locomotor activity at 30 min time interval by 25 umol/kg dosage administration; format: functional
Rattus norvegicus [16] = experiment: post-synaptic dopaminergic effect was assessed by the increase in locomotor activity at 30 min time interval by 3.3 umol/kg dosage administration; format: functional
Procedure, shortened: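 Test substance dissolved in saline immediately before use, occasionally with a few drops of glacial acetic acid and/or moderate heating; dosing solutions at neutral pH. Locomotor activity is the behavioral read-out of postsynaptic dopamine receptor stimulation.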

D(2) dopamine receptor [17] = molecular target: T1, D(2) dopamine receptor; experiment: Compound was tested in vitro for binding affinity against Dopamine receptor D2 using [3H]-spiperone as radioligand; procedure, shortened: as §1
Rattus norvegicus [18] = experiment: post-synaptic dopaminergic effect was assessed by the increase in locomotor activity at 30 min time interval by 14 umol/kg dosage administration; format: functional
Rattus norvegicus [19] = experiment: post-synaptic dopaminergic effect was assessed by the increase in locomotor activity at 30 min time interval by 213 umol/kg dosage administration; format: functional
Rattus norvegicus [20] = experiment: post-synaptic dopaminergic effect was assessed by the increase in locomotor activity at 30 min time interval by 133 umol/kg dosage administration; format: functional
Rattus norvegicus [21] = experiment: post-synaptic dopaminergic effect was assessed by the increase in locomotor activity at 30 min time interval by 13 umol/kg dosage administration; format: functional
Rattus norvegicus [22] = experiment: post-synaptic dopaminergic effect was assessed by the increase in locomotor activity at 30 min time interval by 10.6 umol/kg dosage administration; format: functional
D(2) dopamine receptor [23] = molecular target: T1, D(2) dopamine receptor; experiment: Compound was tested in vivo for binding affinity against D2 receptor using nonradiolabeled 5,6-di-n-Pr-ADTN; format: organism-based

Structure (SMILES)	IC50 (D(2) dopamine receptor [1])	IC50 [2]	also measured
Oc1ccc2c(c1)C1CCCNC1CC2 (racemic; 31) [listing 1 of 2 here]	30400 nM	11600 nM	
CCCN1CCCC2c3ccc(O)cc3CCC21 (racemic; 17)	730 nM	10 nM	
Oc1cccc([C@H]2CCCNC2)c1	435 nM	4570 nM	Accumulated counts (Rattus norvegicus [3]): 47
COc1ccc2c(c1)C1CCCN(CCc3ccccc3)C1CC2 (racemic)	435 nM	14 nM	
CCCCN1CCCC2c3cccc(O)c3CCC21 (racemic)	38 nM	23 nM	Control [4]: 57%; Accumulated counts (Rattus norvegicus [5]): 196; ED50 [6]: 0.08 µmol/kg
CN1CCCC2c3cc(O)ccc3CCC21 (racemic)	265 nM	221 nM	Control [4]: 57%; Accumulated counts (Rattus norvegicus [7]): 60; ED50 [6]: 0.4 µmol/kg
Oc1ccc2c(c1)C1CCCNC1CC2 (racemic; 18) [listing 1 of 2 here]	895 nM	1940 nM	Accumulated counts (Rattus norvegicus [7]): 10
CCCN1CCC[C@@H]2c3cccc(O)c3CC[C@@H]21 (racemic) [listing 1 of 2 here]	2100 nM	416 nM	
Oc1ccc2c(c1)C1CCCNC1CC2 (racemic; 31) [listing 2 of 2 here]			ED50 (Rattus norvegicus [8]): inactive
CCCN1CCCC2c3cc(O)ccc3CCC21 (racemic; 32) [listing 1 of 2 here]			ED50 (Rattus norvegicus [8]): inactive
CC(C)N1CCC[C@H](c2cccc(O)c2)C1	12100 nM	247 nM	Accumulated counts (Rattus norvegicus [9]): 49
CCCN1CCCC2c3cc(O)ccc3CCC21 (stereo in doubt; form 2) [listing 1 of 2 here]	25 nM	21 nM	Accumulated counts (Rattus norvegicus [10]): 155
CCCN1CCCC2c3cc(O)ccc3CCC21 (racemic; 32) [listing 2 of 2 here]	6700 nM	66 nM	
Oc1cccc([C@@H]2CCCN(CCc3ccccc3)C2)c1	44 nM	16 nM	Accumulated counts (Rattus norvegicus [11]): 71
CCCN1CCCC2c3cc(O)ccc3CCC21 (stereo in doubt; form 1) [listing 1 of 2 here]			ED50 [6]: 0.25 µmol/kg
CN1CCCC2c3cccc(O)c3CCC21 (racemic)	114 nM	610 nM	Control [4]: 33%; Accumulated counts (Rattus norvegicus [12]): 40
Oc1cccc2c1CC[C@@H]1NCCC[C@@H]21	92 nM	3610 nM	
CCCN1CCCC(c2ccc(O)cc2)C1 (stereo not drawn)	13000 nM	276 nM	ED50 (Rattus norvegicus [8]): inactive
Oc1ccc2c(c1)C1CCCNC1CC2 (racemic; 18) [listing 2 of 2 here]			Control [4]: 90%
Oc1ccc2c(c1)C1CCCN(Cc3ccccc3)C1CC2 (racemic)	3440 nM	11 nM	ED50 (Rattus norvegicus [8]): inactive; Accumulated counts (Rattus norvegicus [13]): 78
CCCN1CCCC2c3ccc(O)cc3CCC21 (racemic; 30) [listing 1 of 2 here]			ED50 (Rattus norvegicus [8]): inactive
CCCCN1CCC[C@@H](c2cccc(O)c2)C1	275 nM	31 nM	Control [4]: 43%; Accumulated counts (Rattus norvegicus [9]): 63
Oc1cccc([C@@H]2CCCNC2)c1	1750 nM	15600 nM	ED50 (Rattus norvegicus [8]): inactive; Accumulated counts (Rattus norvegicus [14]): 4
Oc1cccc2c1CCC1C2CCCN1CCc1ccccc1 (racemic)	6 nM	65 nM	Control [4]: 67%; Accumulated counts (Rattus norvegicus [15]): 143; ED50 [6]: 0.043 µmol/kg
COc1ccc2c(c1)C1CCCN(Cc3ccccc3)C1CC2 (racemic)	5520 nM		ED50 (Rattus norvegicus [8]): inactive; Accumulated counts (Rattus norvegicus [13]): 21
Oc1cccc2c1CC[C@H]1NCCC[C@H]21	1550 nM	2370 nM	

Structure (SMILES)	IC50 (D(2) dopamine receptor [1])	IC50 [2]	also measured
CCCCN1CCCC2c3cc(O)ccc3CCC21 (racemic; 23) [listing 1 of 2 here]			ED50 (Rattus norvegicus [8]): inactive
CCCN1CCC[C@@H]2c3cccc(O)c3CC[C@@H]21	160 nM	48 nM	Accumulated counts (Rattus norvegicus [5]): 59
CN1CCCC(c2cccc(O)c2)C1 (stereo not drawn)	1950 nM	1910 nM	Accumulated counts (Rattus norvegicus [12]): 36
Oc1cccc2c1CCC1NCCCC21 (racemic)	7500 nM	14900 nM	ED50 (Rattus norvegicus [8]): inactive; Accumulated counts (Rattus norvegicus [7]): 10
CC(C)N1CCC[C@@H](c2cccc(O)c2)C1	355 nM	208 nM	Accumulated counts (Rattus norvegicus [16]): 38
Oc1ccc2c(c1)C1CCCN(CCc3ccccc3)C1CC2 (racemic)	990 nM	27 nM	ED50 (Rattus norvegicus [8]): inactive; Accumulated counts (Rattus norvegicus [15]): 72
CCCN1CCCC2c3cc(O)ccc3CCC21 (stereo in doubt; form 2) [listing 2 of 2 here]			ED50 [6]: 0.004 µmol/kg
CCCN1CCCC2c3cc(O)ccc3CCC21 (racemic; 21) [listing 1 of 2 here]	101 nM	19 nM	Accumulated counts (Rattus norvegicus [10]): 188
CCCN1CCCC2c3cc(O)ccc3CCC21 (racemic; 21) [listing 2 of 2 here]			Control [4]: 68%; ED50 [6]: 0.008 µmol/kg
CCCCN1CCCC2c3cc(O)ccc3CCC21 (racemic; 33)		35 nM	IC50 (D(2) dopamine receptor [17]): 10400 nM
CCCN1CCCC2c3ccc(O)cc3CCC21 (racemic; 30) [listing 2 of 2 here]	13000 nM	40 nM	
Oc1cccc([C@H]2CCCN(CCc3ccccc3)C2)c1	1240 nM	8 nM	Accumulated counts (Rattus norvegicus [18]): 26
CCCCN1CCCC2c3cc(OC)ccc3CCC21 (racemic)	3840 nM	5 nM	ED50 (Rattus norvegicus [8]): inactive; Accumulated counts (Rattus norvegicus [13]): 135
CCCCN1CCC[C@H](c2cccc(O)c2)C1	2670 nM	9 nM	Control [4]: 74%; Accumulated counts (Rattus norvegicus [18]): 180
CCN1CCCC2c3cc(O)ccc3CCC21 (racemic)	110 nM	70 nM	Control [4]: 57%; Accumulated counts (Rattus norvegicus [10]): 47; ED50 [6]: 0.017 µmol/kg
CCCN1CCC[C@@H](c2cccc(O)c2)C1 [PRECLAMOL]			Control [4]: 33%; Accumulated counts (Rattus norvegicus [19]): 12
CCN1CCCC2c3cccc(O)c3CCC21 (racemic)	102 nM	236 nM	Control [4]: 54%; Accumulated counts (Rattus norvegicus [5]): 19
CCCN1CCCC2c3c(O)cccc3CCC21 (racemic)	61800 nM	1930 nM	ED50 (Rattus norvegicus [8]): inactive
CCCCN1CCCC2c3cc(O)ccc3CCC21 (racemic; 23) [listing 2 of 2 here]	2990 nM	10 nM	Accumulated counts (Rattus norvegicus [13]): 75
CN1CCC[C@H](c2cccc(O)c2)C1	4120 nM	373 nM	Accumulated counts (Rattus norvegicus [20]): 88
CCCN1CCC[C@H]2c3cccc(O)c3CC[C@@H]21	34 nM	438 nM	Accumulated counts (Rattus norvegicus [5]): 78
CCCN1CCC[C@H]2c3cccc(O)c3CC[C@H]21	> 100000 nM	197 nM	ED50 (Rattus norvegicus [8]): inactive
CCCN1CCC[C@@H]2c3cccc(O)c3CC[C@@H]21 (racemic) [listing 2 of 2 here]			ED50 (Rattus norvegicus [8]): inactive
CCCN1CCC[C@H](c2cccc(O)c2)C1			Control [4]: 84%; Accumulated counts (Rattus norvegicus [21]): 78
CCCN1CCCC2c3cc(O)ccc3CCC21 (stereo in doubt; form 1) [listing 2 of 2 here]		520 nM	Accumulated counts (Rattus norvegicus [22]): 28
CCCN1CCCC2c3cccc(O)c3CCC21 (racemic)			IC50 (D(2) dopamine receptor [23]): 63 nM; Accumulated counts (Rattus norvegicus [5]): 163
